Assay outcomes as filed in PubChem BioAssay.
Hits are enriched below; roughly 3.5% of the tested compounds scored in any of these assays.
PAFAH2 FP inh: inhibitors of human PAFAH2 | Q99487 | recombinant PAFAH2, FP-rhodamine activity probe, fluorescence polarization | inhibition, % at 3.39 µM | 0.99% of 340,000 active;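 active = inhibition above the mean over all tested compounds plus 3 SD, cut at about 30% in these data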;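 also: inhibitors block probe labeling of enzyme so polarization drops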
Apaf1 inhib: human Apaf-1 inhibition | reconstituted apoptosome caspase-3 activity, DEVD-Rh110 fluorescence | inhibition, % at 20 µM | 0.71% of 330,000 active | AID 489030; active = inhibition of at least 40% at 20 µM
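Material: biochemical Apaf-1 apoptosome reconstitution. Medium: Hepes buffer, pH 7.5. Also added: cytochrome c activation, bis-DEVD rhodamine 110 substrate. Timing: 30 min compound preincubation, 50 min activation, room temperature. Measured by: rhodamine 110 fluorescence at Ex 480/Em 540 nm.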
PREPL inh: human PREPL enzyme inhibition. Q4J6C6. recombinant PREPL, fluorescence polarization activity-based probe. inhibition, % at 5.96 µM. 0.68% of 320,000 active
PAFAH1B3 inh: inhibitors of human PAFAH1B3. Q15102. recombinant PAFAH1B3, FP-rhodamine probe, fluorescence polarization. inhibition, % at 3.39 µM. 0.28% of 340,000 active;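 active = inhibition above the screen-wide average of all tested compounds plus 3 SD, cut at about 25% in these data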
PAFAH1B2 FP inh: inhibitors of human PAFAH1B2. P68402. AID 492953. recombinant PAFAH1B2, FP-rhodamine activity probe, fluorescence polarization. inhibition, % at 3.39 µM. 1.2% of 340,000 active;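 active = inhibition above the mean of all tested compounds plus 3 SD, cut at about 24% in these data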
pPAFAH FP inh: inhibitors of human plasma PAF acetylhydrolase (pPAFAH); Q13093; recombinant pPAFAH, FP-rhodamine probe fluorescence polarization; inhibition, % at 3.39 µM; 1.5% of 330,000 active; AID 463082;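 active = inhibition above the mean inhibition across the screen plus 3 SD, cut at about 25% in these data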;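 also: inhibitors block binding of the rhodamine activity-based probe so polarization drops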
PREPL inh cf: confirmation of human PREPL enzyme inhibitors. AID 2803. shares compounds with PREPL inh. inhibition, % at 5.96 µM. recombinant PREPL, fluorescence polarization activity probe. 67% of 2,000 active
A number is an active result; i = inactive; nt = no result given. Rule as the data show it, unless noted: active = inhibition above about 43%; inactive = the rest.

SMILES | PAFAH2 FP inh | Apaf1 inhib | PREPL inh | PAFAH1B3 inh | PAFAH1B2 FP inh | pPAFAH FP inh | PREPL inh cf
COC(=O)[C@H](Cc1ccccc1)NC(=O)C1(OC(C)=O)CC(OC(C)=O)C(OC(C)=O)C(OC(C)=O)C1 (some centres undefined) | i | i | i | i | i | i | nt
CC(C)(C)[C@@H]1COC(=O)[C@H](Cc2ccc(F)cc2)CC/C=C\C[C@@H](CC(=O)N(CCO)Cc2ccccc2)C(=O)N1 | i | i | 47 | i | i | i | 51
CC(Oc1ccccc1F)C(=O)NNC(=O)CCNC(=O)c1ccco1 (centres undefined) | i | i | i | i | i | i | nt
COc1ccc(CC(NC(C)=O)C(=O)NC2CCN(C(=O)Nc3ccccc3C)CC2)cc1OC (centres undefined) | i | i | i | i | i | i | nt
CCOC(=O)[C@H]1[C@H]2COc3ccccc3[C@@H]2N2C(=O)c3ccc(C)cc3NC(=O)[C@@]12C | i | i | i | i | i | i | nt
C=CCN(CC=C)C(=O)c1ccc(OC2CCN(C(C)=O)CC2)c(OC)c1 | i | i | i | i | i | i | nt
O=C(C1=C[C@@H](c2ccc(C(F)(F)F)cc2)C[C@@H](OCc2ccc(CO)cc2)O1)N1CCN(Cc2ccc3c(c2)OCO3)CC1 | i | i | 64.3 | i | i | i | 58.2
COc1ccc(-c2c[n+]3c4n2CCCCC4=C(c2ccccc2)C3)cc1 | i | i | 54 | i | i | i | i
O=C(C1=C[C@@H](c2ccc(C(F)(F)F)cc2)C[C@@H](OCCCCO)O1)N1CCN(Cc2ccccc2)CC1 | i | i | 65.5 | i | i | i | 56.0
